Assay results reported in ChEMBL document CHEMBL1777721, “Phenolic compounds with NF-κB inhibitory effects from the fungus Phellinus baumii” (Bioorg Med Chem Lett, 2011).

Legend:
[1] = system: LNCaP; test: Inhibition of LPS-induced NF-kappaB-dependent reporter gene transcription in androgen-sensitive human LNCap cells; type: cell-based; conditions: for inhibition: dose or concentration not given here
Procedure, shortened: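 Luciferase NF-κB reporter assay in androgen-sensitive LNCaP prostate cancer cells. Cells were pretreated with the test compound, then stimulated with LPS to activate NF-κB. Reporter activity was read at three concentrations and expressed as percent reduction of the LPS-induced signal.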

[2] = Inhibition of basal NF-kappaB-dependent reporter gene transcription in androgen-insensitive human PC3 cells
[3] = Homo sapiens, PC-3, read-out: IC50

IC50 [2, 3] | IC50 ([2]; pc-3) | SMILES | Activity [1] | inhibition [1]
52.9 µM | – | CCOC(=O)/C(=C\c1ccc(O)c(O)c1)c1c(O)cc(/C=C/c2ccc(O)c(O)c2)oc1=O [PHELLIBAUMIN E] | – | –
22.5 µM | – | COc1cc(O)c2c(c1Cc1ccccc1O)O[C@H](c1ccc(O)cc1)CC2=O | – | –
71.2 µM | – | CC(=O)/C(=C\c1ccc(O)c(O)c1)c1c(O)cc(/C=C/c2ccc(O)c(O)c2)oc1=O [INTERFUNGIN B] | – | –
22.5 µM | – | COc1cc(O)c2c(c1Cc1ccccc1O)O[C@@H](c1ccc(O)cc1)CC2=O [METHYLPHELLIGRIN B] | Dose-dependent effect | 62.5%
41.4 µM | – | O=C(O)CC1Oc2cc(/C=C/c3ccc(O)c(O)c3)oc(=O)c2-c2cc(O)c(O)cc21 (stereo not given) [PHELLIBAUMIN B] | – | –
54.5 µM | – | O=C1C[C@@H](c2ccc(O)cc2)Oc2cc(O)c(Cc3ccccc3O)c(O)c21 | – | –
– | Not Active | O=c1oc2cc(O)c1-c1cc(O)c(O)cc1/C=C/c1cc3c(c(=O)o1)[C@H](c1cc(O)c(c(=O)o1)-c1cc(O)c(O)cc1/C=C/c1cc4c(c(=O)o1)[C@H]2[C@@H](c1ccc(O)c(O)c1)O4)[C@@H](c1ccc(O)c(O)c1)O3 [PHELLIGRIDIMER A] | – | –
74.6 µM | – | O=C(O)/C(=C\c1ccc(O)c(O)c1)c1c(O)cc(/C=C/c2ccc(O)c(O)c2)oc1=O [PHELLIBAUMIN D] | – | –

More lines, now with the values behind:

SMILES | IC50 [2, 3] | IC50 ([2]; pc-3) | Activity [1] | inhibition [1]
O=C1C[C@H](c2ccc(O)cc2)Oc2cc(O)c(Cc3ccccc3O)c(O)c21 [PHELLIGRIN A] | 54.5 µM | – | Dose-dependent effect | 18.4%
COc1cc2c(c(O)c1Cc1ccccc1O)C(=O)C[C@@H](c1ccc(O)cc1)O2 | 36.4 µM | – | – | –
O=c1oc(/C=C/c2ccc(O)c(O)c2)cc2oc3cc(O)c(O)cc3c12 [PHELLIBAUMIN A] | 53 µM | – | – | –
O=c1oc(/C=C/c2ccc(O)c(O)c2)cc(O)c1/C(=C/c1ccc(O)c(O)c1)c1cc2oc(=O)c3cc(O)c(O)cc3c2c(=O)o1 [PHELLIBAUMIN C] | 62.3 µM | – | – | –
O=c1oc2cc(-c3c(-c4ccc(O)c(O)c4)oc4cc(/C=C/c5ccc(O)c(O)c5)oc(=O)c34)oc(=O)c2c2cc(O)c(O)cc12 [PHELLIGRIDIN H] | 84.9 µM | – | – | –
COc1cc2c(c(O)c1Cc1ccccc1O)C(=O)C[C@H](c1ccc(O)cc1)O2 | 36.4 µM | – | Dose-dependent effect | 35%
